Source: ChEMBL document CHEMBL1212781, “VIM-19, a metallo-beta-lactamase with increased carbapenemase activity from Escherichia coli and Klebsiella pneumoniae” (2010)
In brackets after ≈: the same amount, converted by molar mass.

Tests used:
[1] = tested on: CC(C)(O/N=C(\C(=O)N[C@@H]1C(=O)N2C(C(=O)[O-])=C(C[n+]3ccccc3)CS[C@H]12)c1csc(N)n1)C(=O)O; assay: (§1) Hydrolytic activity of beta-lactamase VIM-19 expressed in Escherichia coli TOP10 by spectrophotometry
In short: (§2)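 Enzyme came from E. coli TOP10 (pVIM-19) grown overnight at 37°C in Trypticase soy broth with amoxicillin (100 μg/ml) and kanamycin (30 μg/ml). The sonicated, cleared extract was purified on Q-Sepharose with a 0–1 M NaCl gradient, in Bis-Tris then cacodylate pH 6.5 buffers.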

[2] = tested on: CC1(C)S[C@@H]2[C@H](NC(=O)Cc3ccccc3)C(=O)N2[C@H]1C(=O)O; assay: as §1; in short: as §2
[3] = tested on: CCN1CCN(C(=O)N[C@@H](C(=O)N[C@@H]2C(=O)N3[C@@H]2SC(C)(C)[C@@H]3C(=O)O)c2ccccc2)C(=O)C1=O; assay: as §1; in short: as §2
[4] = tested on: CO/N=C(\C(=O)N[C@@H]1C(=O)N2C(C(=O)O)=C(COC(C)=O)CS[C@H]12)c1csc(N)n1; assay: as §1; in short: as §2
[5] = tested on: CO[C@@]1(NC(=O)Cc2cccs2)C(=O)N2C(C(=O)O)=C(COC(N)=O)CS[C@@H]21; assay: as §1; in short: as §2
[6] = tested on: C[C@@H](O)[C@H]1C(=O)N2C(C(=O)O)=C(S[C@@H]3CN[C@H](C(=O)N(C)C)C3)[C@H](C)[C@H]12; assay: as §1; in short: as §2
[7] = tested on: C[C@@H](O)[C@H]1C(=O)N2C(C(=O)O)=C(S[C@@H]3CN[C@H](C(=O)Nc4cccc(C(=O)O)c4)C3)[C@H](C)[C@H]12; assay: as §1; in short: as §2
[8] = tested on: CC(C)(O/N=C(\C(=O)N[C@@H]1C(=O)N2C(C(=O)[O-])=C(C[n+]3ccccc3)CS[C@H]12)c1csc(N)n1)C(=O)O; assay: (§3) Ratio of Kcat to Km for beta-lactamase VIM-19 expressed in Escherichia coli TOP10 by spectrophotometry; in short: as §2
[9] = tested on: CC1(C)S[C@@H]2[C@H](NC(=O)Cc3ccccc3)C(=O)N2[C@H]1C(=O)O; assay: as §3; in short: as §2
[10] = tested on: CCN1CCN(C(=O)N[C@@H](C(=O)N[C@@H]2C(=O)N3[C@@H]2SC(C)(C)[C@@H]3C(=O)O)c2ccccc2)C(=O)C1=O; assay: as §3; in short: as §2
[11] = tested on: CO/N=C(\C(=O)N[C@@H]1C(=O)N2C(C(=O)O)=C(COC(C)=O)CS[C@H]12)c1csc(N)n1; assay: as §3; in short: as §2
[12] = tested on: CO[C@@]1(NC(=O)Cc2cccs2)C(=O)N2C(C(=O)O)=C(COC(N)=O)CS[C@@H]21; assay: as §3; in short: as §2
[13] = tested on: C[C@@H](O)[C@H]1C(=O)N2C(C(=O)O)=C(S[C@@H]3CN[C@H](C(=O)N(C)C)C3)[C@H](C)[C@H]12; assay: as §3; in short: as §2
[14] = tested on: C[C@@H](O)[C@H]1C(=O)N2C(C(=O)O)=C(S[C@@H]3CN[C@H](C(=O)Nc4cccc(C(=O)O)c4)C3)[C@H](C)[C@H]12; assay: as §3; in short: as §2
Escherichia coli [15] = assay: Antimicrobial activity in Escherichia coli DIH-1 expressing beta-lactamase VIM-19 by Etest; assay type: functional
In short: (§4)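 MICs read by Etest on Mueller-Hinton agar incubated at 37°C. Susceptibility was categorized according to CLSI guidelines. Transconjugants were obtained in E. coli J53 by liquid mating at 37°C, with selection on agar containing amoxicillin (50 μg/ml) and azide (100 μg/ml).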

Escherichia coli [16] = assay: microbe, parasite or virus in culture; assay type: functional; details: TOP10
Klebsiella pneumoniae [17] = assay: Antimicrobial activity in Klebsiella pneumoniae DIH-2 clinical isolate expressing beta-lactamase VIM-19 by Etest; assay type: functional
Escherichia coli [18] = assay: microbe, parasite or virus in culture; assay type: functional; details: TOP10; remark: listed apart in the source
Escherichia coli [19] = assay: microbe, parasite or virus in culture; assay type: functional; details: TOP10; remark: listed apart in the source
Escherichia coli [20] = assay: microbe, parasite or virus in culture; assay type: functional; details: TOP10; remark: listed apart in the source
Escherichia coli [21] = assay: Antimicrobial activity in Escherichia coli J53 transconjugate with Escherichia coli DIH-1 expressing natural plasmid containing beta-lactamase VIM-19; assay type: functional
In short: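 Transconjugants came from liquid mating-out at 37°C with azide-resistant E. coli J53 as recipient, selected on agar with amoxicillin (50 μg/ml) plus azide (100 μg/ml). MICs were then read by Etest on Mueller-Hinton agar at 37°C and interpreted per CLSI.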

Escherichia coli [22] = assay: Antimicrobial activity in Escherichia coli TOP10 strain; assay type: functional
In short: (§5)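 MICs were determined by Etest on Mueller-Hinton agar plates incubated at 37°C. Susceptibility was interpreted according to CLSI guidelines.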

Escherichia coli [23] = assay: Antimicrobial activity in Escherichia coli J53 strain; assay type: functional; in short: as §5
Escherichia coli [24] = assay: Antimicrobial activity in Escherichia coli DIH-1 expressing beta-lactamase VIM-19 by Etest in presence of 4 ug/ml clavulanic acid; assay type: functional; in short: as §4
Klebsiella pneumoniae [25] = assay: Antimicrobial activity in Klebsiella pneumoniae DIH-2 clinical isolate expressing beta-lactamase VIM-19 by Etest in presence of 4 ug/ml clavulanic acid; assay type: functional; in short: as §4
Escherichia coli [26] = assay: Antimicrobial activity in Escherichia coli TOP10 hourbouring recombinant plasmid VIM-19 by Etest in presence of 4 ug/ml clavulanic acid; assay type: functional; in short: as §4
Escherichia coli [27] = assay: Antimicrobial activity in Escherichia coli TOP10 hourbouring recombinant plasmid VIM-4 by Etest in presence of 4 ug/ml clavulanic acid; assay type: functional; in short: as §4
Escherichia coli [28] = assay: Antimicrobial activity in Escherichia coli J53 transconjugate with Escherichia coli DIH-1 expressing natural plasmid containing beta-lactamase VIM-19 in presence of 4 ug/ml clavulanic acid; assay type: functional; in short: as §4
Escherichia coli [29] = assay: Antimicrobial activity in Escherichia coli TOP10 strain in presence of 4 ug/ml clavulanic acid; assay type: functional
In short: (§6)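 MIC by Etest on Mueller-Hinton agar plates at 37°C, with susceptibility interpreted per CLSI guidelines.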

Escherichia coli [30] = assay: Antimicrobial activity in Escherichia coli J53 strain in presence of 4 ug/ml clavulanic acid; assay type: functional; in short: as §6

With “Metallo-beta-lactamase VIM-19 (Escherichia coli) (from UniProt D2D9J0)” the Km [1] was greater than 1000 µM, the kcat [1] was greater than 20 s⁻¹ and the Km [2] was 300 µM. The kcat [2] was 1300 s⁻¹, the kcat [3] was 860 s⁻¹ and the Km [4] was 30 µM. For the same compound, the kcat [4] was 900 s⁻¹, the Km [5] was 60 µM and the kcat [5] was 30 s⁻¹. The Km [6] was 15 µM, the Km [7] was 200 µM and the kcat [7] was 15 s⁻¹. The kcat/Km [8] was 20000 M⁻¹ s⁻¹, the kcat/Km [9] was 5e+06 M⁻¹ s⁻¹ and the kcat/Km [10] was 4e+06 M⁻¹ s⁻¹. For the same compound, the kcat/Km [11] was 3e+07 M⁻¹ s⁻¹, the kcat/Km [12] was 500000 M⁻¹ s⁻¹ and the kcat/Km [13] was 2e+06 M⁻¹ s⁻¹. It also gave a kcat/Km [14] of 100000 M⁻¹ s⁻¹.

`C[C@H]1[C@H](NC(=O)/C(=N\OC(C)(C)C(=O)O)c2csc(N)n2)C(=O)N1S(=O)(=O)O` [AZTREONAM] showed an MIC (Escherichia coli [15]) of 4 µg/mL (≈ 9.19 µM) and an MIC (Escherichia coli [16]) of 0.12 µg/mL (≈ 0.276 µM).

With `CO/N=C(\C(=O)N[C@@H]1C(=O)N2C(C(=O)[O-])=C(C[n+]3cccc4c3CCC4)CS[C@H]12)c1csc(N)n1` [CEFPIROME] the MIC (Escherichia coli [15]) was 32 µg/mL (≈ 62.2 µM), the MIC (Klebsiella pneumoniae [17]) was 64 µg/mL (≈ 124 µM) and the MIC (Escherichia coli [18]) was 2 µg/mL (≈ 3.89 µM). For the same compound, the MIC (Escherichia coli [19]) was 2 µg/mL (≈ 3.89 µM), the MIC (Escherichia coli [20]) was 32 µg/mL (≈ 62.2 µM) and the MIC (Escherichia coli [16]) was 32 µg/mL (≈ 62.2 µM). For the same compound, the MIC (Escherichia coli [21]) was 2 µg/mL (≈ 3.89 µM), the MIC (Escherichia coli [22]) was 0.06 µg/mL (≈ 0.117 µM) and the MIC (Escherichia coli [23]) was 0.12 µg/mL (≈ 0.233 µM).

`CC1(C)S[C@@H]2[C@H](NC(=O)[C@H](N)c3ccc(O)cc3)C(=O)N2[C@H]1C(=O)O` [AMOXICILLIN] showed an MIC (Escherichia coli [15]) greater than 512 µg/mL, an MIC (Klebsiella pneumoniae [17]) greater than 512 µg/mL and an MIC (Escherichia coli [18]) greater than 512 µg/mL. The MIC (Escherichia coli [19]) was greater than 512 µg/mL, the MIC (Escherichia coli [21]) was greater than 512 µg/mL and the MIC (Escherichia coli [22]) was 4 µg/mL (≈ 10.9 µM). For the same compound, the MIC (Escherichia coli [23]) was 4 µg/mL (≈ 10.9 µM), the MIC (Escherichia coli [24]) was greater than 512 µg/mL and the MIC (Klebsiella pneumoniae [25]) was greater than 512 µg/mL. For the same compound, the MIC (Escherichia coli [26]) was greater than 512 µg/mL, the MIC (Escherichia coli [27]) was greater than 512 µg/mL and the MIC (Escherichia coli [28]) was greater than 512 µg/mL. For the same compound, the MIC (Escherichia coli [29]) was 4 µg/mL and the MIC (Escherichia coli [30]) was 4 µg/mL.

Compound `C[C@@H](O)[C@H]1C(=O)N2C(C(=O)O)=C(S[C@@H]3CN[C@H](C(=O)N(C)C)C3)[C@H](C)[C@H]12` [MEROPENEM] has an MIC (Klebsiella pneumoniae [17]) of 4 µg/mL (≈ 10.4 µM), an MIC (Escherichia coli [18]) of 1 µg/mL (≈ 2.61 µM) and an MIC (Escherichia coli [19]) of 1 µg/mL (≈ 2.61 µM). For the same compound, the MIC (Escherichia coli [20]) was 0.25 µg/mL (≈ 0.652 µM), the MIC (Escherichia coli [16]) was 0.25 µg/mL (≈ 0.652 µM) and the MIC (Escherichia coli [21]) was 0.5 µg/mL (≈ 1.3 µM). For the same compound, the MIC (Escherichia coli [22]) was 0.016 µg/mL (≈ 0.0417 µM) and the MIC (Escherichia coli [23]) was 0.016 µg/mL (≈ 0.0417 µM).

`CO[C@@]1(NC(=O)Cc2cccs2)C(=O)N2C(C(=O)O)=C(COC(N)=O)CS[C@@H]21` [CEFOXITIN] showed an MIC (Escherichia coli [15]) greater than 512 µg/mL, an MIC (Klebsiella pneumoniae [17]) greater than 512 µg/mL and an MIC (Escherichia coli [18]) of 256 µg/mL (≈ 599 µM). The MIC (Escherichia coli [19]) was 256 µg/mL (≈ 599 µM), the MIC (Escherichia coli [20]) was 256 µg/mL (≈ 599 µM) and the MIC (Escherichia coli [16]) was 256 µg/mL (≈ 599 µM). For the same compound, the MIC (Escherichia coli [21]) was 256 µg/mL (≈ 599 µM), the MIC (Escherichia coli [22]) was 4 µg/mL (≈ 9.36 µM) and the MIC (Escherichia coli [23]) was 4 µg/mL (≈ 9.36 µM).

In the case of `C[C@@H](O)[C@H]1C(=O)N2C(C(=O)O)=C(S[C@@H]3CN[C@H](C(=O)Nc4cccc(C(=O)O)c4)C3)[C@H](C)[C@H]12`, the MIC (Escherichia coli [15]) is reported as 16 µg/mL (≈ 33.6 µM), the MIC (Klebsiella pneumoniae [17]) is reported as 16 µg/mL (≈ 33.6 µM) and the MIC (Escherichia coli [18]) is reported as 2 µg/mL (≈ 4.21 µM). The MIC (Escherichia coli [19]) was 2 µg/mL (≈ 4.21 µM), the MIC (Escherichia coli [20]) was 0.125 µg/mL (≈ 0.263 µM) and the MIC (Escherichia coli [16]) was 0.125 µg/mL (≈ 0.263 µM). It also gave an MIC (Escherichia coli [21]) of 1.5 µg/mL (≈ 3.15 µM), an MIC (Escherichia coli [22]) of 0.006 µg/mL (≈ 0.0126 µM) and an MIC (Escherichia coli [23]) of 0.006 µg/mL (≈ 0.0126 µM).
